Experimental data taken from publication PMC7709506 (ESMO Open, 2020).
“Also recorded” adds a separate entry of the source.

Assay: Safety and tolerability
Type: in vivo, human
In short: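 Open-label multicentre phase I/IIa trial in adults with advanced or metastatic solid tumours. Part 1 used 3+3 oral capsule escalation at 50–800 mg/day to define DLT and MTD. Part 2 gave tablets. Treatment continued until progression, intolerable AE or study end, with dose decisions by a safety monitoring board. AEs of special interest were monitored. The safety population was all dosed patients, summarised by dose level.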

Cn1cc(-c2ccc3c(c2)ncn3-c2cc(NS(=O)(=O)C3CC3)cc(-c3ccc(F)cc3F)c2)cn1 [ODM-203]
Decreased appetite (capsule 600 mg (n=30)): 9 (30.0) n (%)
Diarrhoea (capsule 600 mg (n=30)): 17 (56.7) n (%)
Dry mouth (capsule 600 mg (n=30)): 14 (46.7) n (%)
Dry skin (capsule 600 mg (n=30)): 1 (3.3) n (%)
Dysgeusia (capsule 600 mg (n=30)): 5 (16.7) n (%)
Epistaxis (capsule 600 mg (n=30)): 8 (26.7) n (%)
Fatigue (capsule 600 mg (n=30)): 10 (33.3) n (%)
Hyperbilirubinaemia (capsule 600 mg (n=30)): 10 (33.3) n (%)
Hyperphosphataemia (capsule 600 mg (n=30)): 6 (20.0) n (%)
Hypertension (capsule 600 mg (n=30)): 5 (16.7) n (%)
Jaundice (capsule 600 mg (n=30)): 10 (33.3) n (%)
Mucosal inflammation (capsule 600 mg (n=30)): 1 (3.3) n (%)
Myalgia (capsule 600 mg (n=30)): 4 (13.3) n (%)
Nasal dryness (capsule 600 mg (n=30)): 5 (16.7) n (%)
Nausea (capsule 600 mg (n=30)): 4 (13.3) n (%)
Onycholysis (capsule 600 mg (n=30)): 6 (20.0) n (%)
Palmar-plantar eryrthodysaestesia (capsule 600 mg (n=30)): 11 (36.7) n (%)
Related AE (capsule 600 mg (n=30)): 30 (100) n (%)
Related SAEs (capsule 600 mg (n=30)): 8 (26.7) n (%)
Stomatitis (capsule 600 mg (n=30)): 11 (36.7) n (%)
Vomiting (capsule 600 mg (n=30)): 2 (6.7) n (%)
Weight decreased (capsule 600 mg (n=30)): 10 (33.3) n (%)
patients with a DLT (punctate keratitis) (capsule 800 mg): 1 patient
AE leading to death (capsule 800 mg (n=7)): 0 n (%)
AE leading to discontinuation (capsule 800 mg (n=7)): 3 (42.9) n (%)
AE leading to dose reduction (capsule 800 mg (n=7)): 0 n (%)
AE leading to treatment interruption (capsule 800 mg (n=7)): 5 (71.4) n (%)
Alopecia (capsule 800 mg (n=7)): 5 (71.4) n (%)
Any AE (capsule 800 mg (n=7)): 7 (100) n (%)
Arthralgia (capsule 800 mg (n=7)): 4 (57.1) n (%)
Asthenia (capsule 800 mg (n=7)): 2 (28.6) n (%)
Blood bilirubin increased (capsule 800 mg (n=7)): 3 (42.9) n (%)
Conjugated bilirubin increased (capsule 800 mg (n=7)): 0 n (%)
Decreased appetite (capsule 800 mg (n=7)): 1 (14.3) n (%)
Diarrhoea (capsule 800 mg (n=7)): 4 (57.1) n (%)
Dry skin (capsule 800 mg (n=7)): 1 (14.3) n (%)
Dysgeusia (capsule 800 mg (n=7)): 1 (14.3) n (%)
Epistaxis (capsule 800 mg (n=7)): 3 (42.9) n (%)
Fatigue (capsule 800 mg (n=7)): 2 (28.6) n (%)
Hyperbilirubinaemia (capsule 800 mg (n=7)): 4 (57.1) n (%)
Hyperphosphataemia (capsule 800 mg (n=7)): 3 (42.9) n (%)
Hypertension (capsule 800 mg (n=7)): 0 n (%)
Jaundice (capsule 800 mg (n=7)): 2 (28.6) n (%)
Mucosal inflammation (capsule 800 mg (n=7)): 0 n (%)
Myalgia (capsule 800 mg (n=7)): 2 (28.6) n (%)
Nasal dryness (capsule 800 mg (n=7)): 0 n (%)
Nausea (capsule 800 mg (n=7)): 0 n (%)
Onycholysis (capsule 800 mg (n=7)): 2 (28.6) n (%)
Palmar-plantar eryrthodysaestesia (capsule 800 mg (n=7)): 1 (14.3) n (%)
Related AE (capsule 800 mg (n=7)): 7 (100) n (%)
Related SAEs (capsule 800 mg (n=7)): 1 (14.3) n (%)
Stomatitis (capsule 800 mg (n=7)): 4 (57.1) n (%)
Vomiting (capsule 800 mg (n=7)): 0 n (%)
Weight decreased (capsule 800 mg (n=7)): 1 (14.3) n (%)
maximum tolerated dose (MTD) (capsule, up to 800 mg once daily): not established; also recorded: not reached
arthralgia grade 3 events (in vivo): two
hypertension considered related to study treatment (in vivo): 14 patients
hypertension events of grade 3 or higher (in vivo): three
myalgia grade 3 (in vivo): two
increased alanine transaminase levels (of 30 patients treated with 400 mg/day): three
Hypertension (patients): 19%
Myalgia (patients): 16.7%
back pain (patients): 11.9%
grade 3 hypertension (patients): 3.6%
ocular events (patients): 19.0%
AEs leading to dose reductions (patients, N=84): 10.7%
AEs leading to treatment interruption (patients, N=84): 72.6%
bilirubin increase-related events (patients, N=84): 75%
diarrhoea (AE related to treatment) (patients, N=84): 50%
dry mouth (AE related to treatment) (patients, N=84): 34.5%
events resulting in treatment discontinuation (patients, N=84): 35.7%
palmar-plantar eryrthrodysesthesia (AE related to treatment) (patients, N=84): 35.7%
stomatitis (AE related to treatment) (patients, N=84): 40.5%
AEs considered related to the treatment (share of AEs, all doses): 70.4%
AEs grade 1 or 2 in severity (share of AEs, all doses): 89.2%
AE leading to death (tablet 200 mg (n=3)): 0 n (%)
AE leading to discontinuation (tablet 200 mg (n=3)): 0 n (%)
AE leading to dose reduction (tablet 200 mg (n=3)): 0 n (%)
AE leading to treatment interruption (tablet 200 mg (n=3)): 0 n (%)
Alopecia (tablet 200 mg (n=3)): 1 (33.3) n (%)
Any AE (tablet 200 mg (n=3)): 3 (100) n (%)
Arthralgia (tablet 200 mg (n=3)): 1 (33.3) n (%)
Asthenia (tablet 200 mg (n=3)): 0 n (%)
Blood bilirubin increased (tablet 200 mg (n=3)): 2 (66.7) n (%)
Conjugated bilirubin increased (tablet 200 mg (n=3)): 0 n (%)
Decreased appetite (tablet 200 mg (n=3)): 1 (33.3) n (%)
Diarrhoea (tablet 200 mg (n=3)): 0 n (%)
Dry mouth (tablet 200 mg (n=3)): 1 (33.3) n (%)
Dry skin (tablet 200 mg (n=3)): 0 n (%)
Dysgeusia (tablet 200 mg (n=3)): 1 (33.3) n (%)
Epistaxis (tablet 200 mg (n=3)): 0 n (%)
Fatigue (tablet 200 mg (n=3)): 1 (33.3) n (%)
Hyperbilirubinaemia (tablet 200 mg (n=3)): 0 n (%)
Hyperphosphataemia (tablet 200 mg (n=3)): 0 n (%)
Hypertension (tablet 200 mg (n=3)): 1 (33.3) n (%)
Jaundice (tablet 200 mg (n=3)): 0 n (%)
Mucosal inflammation (tablet 200 mg (n=3)): 0 n (%)
Myalgia (tablet 200 mg (n=3)): 1 (33.3) n (%)
Nasal dryness (tablet 200 mg (n=3)): 0 n (%)
Nausea (tablet 200 mg (n=3)): 0 n (%)
Onycholysis (tablet 200 mg (n=3)): 0 n (%)
Palmar-plantar eryrthodysaestesia (tablet 200 mg (n=3)): 0 n (%)
Related AE (tablet 200 mg (n=3)): 3 (100) n (%)
Related SAEs (tablet 200 mg (n=3)): 0 n (%)
Stomatitis (tablet 200 mg (n=3)): 1 (33.3) n (%)
Vomiting (tablet 200 mg (n=3)): 0 n (%)
Weight decreased (tablet 200 mg (n=3)): 0 n (%)
AE leading to death (tablet 300 mg (n=3)): 0 n (%)
AE leading to discontinuation (tablet 300 mg (n=3)): 0 n (%)
AE leading to dose reduction (tablet 300 mg (n=3)): 1 (33.3) n (%)
AE leading to treatment interruption (tablet 300 mg (n=3)): 1 (33.3) n (%)
Alopecia (tablet 300 mg (n=3)): 1 (33.3) n (%)
Any AE (tablet 300 mg (n=3)): 3 (100) n (%)
Arthralgia (tablet 300 mg (n=3)): 2 (66.7) n (%)
Asthenia (tablet 300 mg (n=3)): 3 (100) n (%)
Blood bilirubin increased (tablet 300 mg (n=3)): 0 n (%)
Conjugated bilirubin increased (tablet 300 mg (n=3)): 1 (33.3) n (%)
Decreased appetite (tablet 300 mg (n=3)): 2 (66.7) n (%)
Diarrhoea (tablet 300 mg (n=3)): 1 (33.3) n (%)
Dry mouth (tablet 300 mg (n=3)): 1 (33.3) n (%)
Dry skin (tablet 300 mg (n=3)): 1 (33.3) n (%)
Dysgeusia (tablet 300 mg (n=3)): 1 (33.3) n (%)
Epistaxis (tablet 300 mg (n=3)): 1 (33.3) n (%)
Fatigue (tablet 300 mg (n=3)): 0 n (%)
Hyperbilirubinaemia (tablet 300 mg (n=3)): 1 (33.3) n (%)
Hyperphosphataemia (tablet 300 mg (n=3)): 1 (33.3) n (%)
Hypertension (tablet 300 mg (n=3)): 0 n (%)
Jaundice (tablet 300 mg (n=3)): 1 (33.3) n (%)
Mucosal inflammation (tablet 300 mg (n=3)): 1 (33.3) n (%)
Myalgia (tablet 300 mg (n=3)): 0 n (%)
Nasal dryness (tablet 300 mg (n=3)): 1 (33.3) n (%)
Nausea (tablet 300 mg (n=3)): 0 n (%)
Onycholysis (tablet 300 mg (n=3)): 0 n (%)
Palmar-plantar eryrthodysaestesia (tablet 300 mg (n=3)): 1 (33.3) n (%)
Related AE (tablet 300 mg (n=3)): 3 (100) n (%)
Related SAEs (tablet 300 mg (n=3)): 1 (33.3) n (%)
Stomatitis (tablet 300 mg (n=3)): 0 n (%)
Vomiting (tablet 300 mg (n=3)): 1 (33.3) n (%)
Weight decreased (tablet 300 mg (n=3)): 2 (66.7) n (%)
AE leading to death (tablet 400 mg (n=30)): 5 (16.7) n (%)
AE leading to discontinuation (tablet 400 mg (n=30)): 9 (30.0) n (%)
AE leading to dose reduction (tablet 400 mg (n=30)): 6 (20.0) n (%)
AE leading to treatment interruption (tablet 400 mg (n=30)): 28 (93.3) n (%)
Alopecia (tablet 400 mg (n=30)): 10 (33.3) n (%)
Any AE (tablet 400 mg (n=30)): 30 (100) n (%)
Arthralgia (tablet 400 mg (n=30)): 9 (30.0) n (%)
Asthenia (tablet 400 mg (n=30)): 10 (33.3) n (%)
Blood bilirubin increased (tablet 400 mg (n=30)): 15 (50.0) n (%)
Conjugated bilirubin increased (tablet 400 mg (n=30)): 7 (23.3) n (%)
Decreased appetite (tablet 400 mg (n=30)): 11 (36.7) n (%)
Diarrhoea (tablet 400 mg (n=30)): 19 (63.3) n (%)
Dry mouth (tablet 400 mg (n=30)): 12 (40.0) n (%)
Dry skin (tablet 400 mg (n=30)): 7 (23.3 n (%)
Dysgeusia (tablet 400 mg (n=30)): 10 (33.3) n (%)
Epistaxis (tablet 400 mg (n=30)): 14 (46.7) n (%)
Fatigue (tablet 400 mg (n=30)): 9 (30.0) n (%)
Hyperbilirubinaemia (tablet 400 mg (n=30)): 11 (36.7) n (%)
Hyperphosphataemia (tablet 400 mg (n=30)): 8 (26.7) n (%)
Hypertension (tablet 400 mg (n=30)): 8 (26.7) n (%)
Jaundice (tablet 400 mg (n=30)): 11 (36.7) n (%)
Mucosal inflammation (tablet 400 mg (n=30)): 7 (23.3) n (%)
Myalgia (tablet 400 mg (n=30)): 3 (10.0) n (%)
Nasal dryness (tablet 400 mg (n=30)): 6 (20.0) n (%)
Nausea (tablet 400 mg (n=30)): 7 (23.3) n (%)
Onycholysis (tablet 400 mg (n=30)): 3 (10.0) n (%)
Palmar-plantar eryrthodysaestesia (tablet 400 mg (n=30)): 15 (50.0) n (%)
Related AE (tablet 400 mg (n=30)): 29 (96.7) n (%)
Related SAEs (tablet 400 mg (n=30)): 4 (13.3) n (%)
Stomatitis (tablet 400 mg (n=30)): 17 (56.7) n (%)
Vomiting (tablet 400 mg (n=30)): 5 (16.7) n (%)
Weight decreased (tablet 400 mg (n=30)): 5 (16.7) n (%)
